Test [1] deals with Rattus norvegicus. The experiment in a line: Percent unchanged tumor size (51-150%) in DMBA-induced mammary carcinoma in rats at 2 mg/kg/day. The format is functional.
For test [2], the system named is Rattus norvegicus. Kind of test: Percent remission in DMBA-Induced Mammary Carcinoma in rats at 5 mg/kg/day. Format: functional.
The target in test [3] is T1, Estrogen receptor (Mus musculus) (UniProt O08537+P19785). The experiment in a line: Uterotrophic effect in mice at 100 ug. Format: functional, tissue-based. The note with it: Uterus. In outline: (§1)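 Immature female NMRI mice, 20 days old (14.5 ± 1.2 g), 10 per randomized group. Received test compound subcutaneously in 0.1 mL olive oil daily for 3 days. Uteri removed 24 h after final dose, Bouin-fixed, washed, dried and weighed to measure stimulation of uterine growth.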

The test system of test [4] is Rattus norvegicus. The experiment in a line: Percent change in tumor area in DMBA-induced carcinoma in rats after 28 day therapy at 2 mg/kg. Format: functional.
Test [5] deals with T1, Estrogen receptor (Mus musculus). Kind of test: Percent inhibition of estrone stimulated uterine growth in mice at 100 […]. The format is functional. The procedure, abridged:
(§2)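 Immature NMRI mice, 20 days old (14.5 ± 1.2 g), randomly grouped 10 per group. Given daily subcutaneous test compound in 0.1 mL olive oil for 3 days, together with estrone to stimulate uterine growth. Uteri taken 24 h after last injection, fixed in Bouin's solution, washed, dried and weighed. Read-out is inhibition of estrone-stimulated uterine growth.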

For test [6], the system named is Rattus norvegicus. Kind of test: Percent increase in tumor size (>150%) in DMBA-induced mammary carcinoma in rats at 2 mg/kg/day. The format is functional.
The subject of test [7] is Rattus norvegicus. The experiment in a line: ercent reduction in tumor size (<50%) in DMBA-induced mammary carcinoma in rats at 5 mg/kg/day. The format is functional.
In test [8] the target is T1, Estrogen receptor (Mus musculus). The experiment in a line: Uterotrophic effect in mice at 0 ug. Format: functional, tissue-based. The note with it: Uterus. The procedure, abridged: as §1
Test [9] addresses Estrogen receptor (Bos taurus) (UniProt Q9XSB5+P49884). Kind of test: Relative binding affinity for calf uterine estrogen receptor compared to [3H]estradiol. The format is protein assay. The procedure, abridged: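 Competition binding with calf uterine cytosol and [3H]estradiol, incubated 16 h at 4 °C and stopped with dextran-coated charcoal. Supernatant radioactivity counted after centrifugation. Six competitor concentrations spanned 50% displacement on a semilog plot. RBA = (molar E2 concentration / competitor concentration each giving 50% reduction of bound [3H]E2) × 100.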

The target in test [10] is T1, Estrogen receptor (Mus musculus). The experiment in a line: Anti-uterotrophic effect in mice at 0 ug. Format: functional. The procedure, abridged:
as §2

Test [11] shares this target. Kind of test: Anti-uterotrophic effect in mice at 0.1 ug. Format: functional. The procedure, abridged: as §2
In test [12] the test system is Rattus norvegicus. The experiment in a line: Percent reduction in tumor size (<50%) in DMBA-induced mammary carcinoma in rats at 2 mg/kg/day. The format is functional.
Test [13] concerns the target T1, Estrogen receptor (Mus musculus). Kind of test: Anti-uterotrophic effect in mice at 10 ug. The format is functional. In outline: as §2
For test [14], the system named is Rattus norvegicus. Kind of test: Percent change in body weight in DMBA-induced mammary carcinoma in rats after 7 day therapy at 5 mg/kg/day. Format: functional.
The subject of test [15] is Rattus norvegicus. The experiment in a line: Percent remission in DMBA-Induced Mammary Carcinoma in rats at 2 mg/kg/day. The format is functional.
The target of test [16] is T1, Estrogen receptor (Mus musculus). Kind of test: Uterotrophic effect in mice at 1000 ug. The format is functional, tissue-based. The note with it: Uterus. The procedure, abridged:
as §1

Test [17] has the same target. The experiment in a line: Uterotrophic effect in mice at 1 ug. Format: functional, tissue-based. As to conditions: Uterus. In outline: as §1
For test [18] the target is unchanged. Kind of test: Uterotrophic effect in mice at 10 ug. The format is functional, tissue-based. As to conditions: Uterus. The procedure, abridged: as §1
Test [19] shares this target. Kind of test: Anti-uterotrophic effect in mice at 1000 ug. The format is functional. The procedure, abridged: as §2
Test [20] shares this target. The experiment in a line: Anti-uterotrophic effect in mice at 1 ug. Format: functional. In outline: as §2
The target is the same in test [21]. Kind of test: Percent inhibition of estrone stimulated uterine growth in mice at 1000 […]. The format is functional. In outline:
as §2

Test [22] relates to Rattus norvegicus. The experiment in a line: Percent increase in tumor size (>150%) in DMBA-induced mammary carcinoma in rats at 5 mg/kg/day. The format is functional.
Test [23] relates to Rattus norvegicus. The experiment in a line: Percent change in body weight in DMBA-induced mammary carcinoma in rats after 7 day therapy at 2 mg/kg/day. The format is functional.
Test [24] has as its system Rattus norvegicus. Kind of test: Percent unchanged tumor size (51-150%) in DMBA-induced mammary carcinoma in rats at 5 mg/kg/day. Format: functional.
Test [25] deals with Rattus norvegicus. Kind of test: Percent change in tumor area in DMBA-induced carcinoma in rats after 28 day therapy at 5 mg/kg. The format is functional.
Test [26] deals with T1, Estrogen receptor (Mus musculus). Kind of test: Percent inhibition of estrone stimulated uterine growth in mice at 10 […]. Format: functional. The procedure, abridged:
as §2

For test [27] the target is unchanged. The experiment in a line: Anti-uterotrophic effect in mice at 100 ug. Format: functional. The procedure, abridged: as §2
Test [28] shares this target. Kind of test: Percent inhibition of estrone stimulated uterine growth in mice at 5 […]. Format: functional. In outline: as §2
Test [29] shares this target. Kind of test: Percent inhibition of estrone stimulated uterine growth in mice at 50 […]. Format: functional. In outline: as §2
Test [30] has the same target. Kind of test: Percent inhibition of estrone stimulated uterine growth in mice at 500 […]. The format is functional. The procedure, abridged: as §2
Test [31] has the same target. The experiment in a line: Anti-uterotrophic effect in mice at 50 ug. Format: functional. In outline:
as §2

The target is the same in test [32]. Kind of test: Anti-uterotrophic effect in mice at 500 ug. The format is functional. The procedure, abridged: as §2
The target is the same in test [33]. The experiment in a line: Anti-uterotrophic effect in mice at 5 ug. The format is functional. The procedure, abridged: as §2
The target is the same in test [34]. The note with it: Uterus.
The target is the same in test [35].
In test [36] the test system is Rattus norvegicus. The experiment in a line: Percent reduction in tumor size (<50%) in DMBA-induced mammary carcinoma in rats at 5 mg/kg/day. The format is functional.
Test [37] has as its target T1, Estrogen receptor (Mus musculus). The experiment in a line: Uterotrophic effect in mice at 250 ug. Format: functional, tissue-based. The note with it: Uterus. In outline: as §1
For test [38] the target is unchanged. Kind of test: Uterotrophic effect in mice at 24 ug. The format is functional, tissue-based. As to conditions: Uterus. The procedure, abridged:
as §1

Test [39] has the same target. Kind of test: Uterotrophic effect in mice at 8 ug. The format is functional, tissue-based. The note with it: Uterus. The procedure, abridged:
as §1

Test [40] has the same target. Kind of test: Uterotrophic effect in mice at 80 ug. As to conditions: Uterus. Format: functional, tissue-based. The procedure, abridged:
as §1

Experimental findings from ChEMBL document CHEMBL1123042, “Ring-substituted 1,1,2,2-tetraalkylated 1,2-bis(hydroxyphenyl)ethanes. 4. Synthesis, estrogen receptor binding affinity, and evaluation of antiestrogenic and mammary tumor inhibiting activity of symmetrically disubstituted 1,1,2,2-tetramethyl-1,2-bis(hydroxyphenyl)ethanes” (1985) are described below.

One may read the inhibition as the relative decrease from the control value, in per cent. Low values mean a weak effect, high ones a strong effect.

“And” between values parts separate entries of the source, which are not always exact repeats. Equal values may be shown once.

T1 sequence (O08537 whole entry, looked up): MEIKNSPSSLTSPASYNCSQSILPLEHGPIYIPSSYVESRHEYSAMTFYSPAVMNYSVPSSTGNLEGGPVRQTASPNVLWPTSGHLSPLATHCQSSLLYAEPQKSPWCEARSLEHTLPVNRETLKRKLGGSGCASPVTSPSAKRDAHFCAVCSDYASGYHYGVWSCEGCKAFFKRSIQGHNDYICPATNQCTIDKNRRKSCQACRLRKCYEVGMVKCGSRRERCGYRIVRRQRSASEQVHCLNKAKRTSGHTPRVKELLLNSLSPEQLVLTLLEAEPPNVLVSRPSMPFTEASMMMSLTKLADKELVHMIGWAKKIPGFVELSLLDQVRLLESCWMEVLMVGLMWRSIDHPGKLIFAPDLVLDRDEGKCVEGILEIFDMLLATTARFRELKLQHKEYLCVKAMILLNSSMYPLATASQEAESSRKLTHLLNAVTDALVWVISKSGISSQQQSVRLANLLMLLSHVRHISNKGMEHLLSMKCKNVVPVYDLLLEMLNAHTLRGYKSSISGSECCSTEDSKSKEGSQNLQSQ
T1 sequence (P19785 whole entry, looked up): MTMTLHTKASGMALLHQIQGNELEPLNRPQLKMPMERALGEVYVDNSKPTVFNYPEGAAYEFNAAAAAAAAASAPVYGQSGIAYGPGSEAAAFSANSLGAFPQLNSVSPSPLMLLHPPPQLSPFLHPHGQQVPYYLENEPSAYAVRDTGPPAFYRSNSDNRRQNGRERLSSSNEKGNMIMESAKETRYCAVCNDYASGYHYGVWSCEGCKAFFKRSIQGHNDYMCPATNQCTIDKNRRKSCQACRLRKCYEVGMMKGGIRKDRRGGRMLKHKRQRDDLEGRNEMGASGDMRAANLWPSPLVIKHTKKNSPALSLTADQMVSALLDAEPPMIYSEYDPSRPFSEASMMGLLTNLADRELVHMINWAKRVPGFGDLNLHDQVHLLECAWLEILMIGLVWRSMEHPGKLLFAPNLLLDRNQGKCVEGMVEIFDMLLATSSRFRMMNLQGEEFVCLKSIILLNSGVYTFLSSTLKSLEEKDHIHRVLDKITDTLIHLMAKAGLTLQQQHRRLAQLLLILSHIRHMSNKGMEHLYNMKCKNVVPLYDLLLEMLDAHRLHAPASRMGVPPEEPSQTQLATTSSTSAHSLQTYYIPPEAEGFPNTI

With `CC(C)(c1ccc(O)cc1F)C(C)(C)c1ccc(O)cc1F`, the Change of size in test [1] worked out at 14%; in test [6], 18%; in test [7], 10%; in test [12], 4%; in [22] it was 13%; in test [24], 3%. The Remission was determined as 74% in test [2] and 64% in test [15]. The Effect in test [3] was 42.6; in test [8], 16.4; in [10] it was 13.8; in [11], 47.7; in [13] it was 41; in [16], 38.5. Moreover, the Effect in [17] is 27; in [18] it was 38.8; in test [19], 34.2; in [20] it was 49.9; in [27] it was 35.9. Further, the Change of area in test [4] was 22%; in [25] it was -47%. In addition, the inhibition in test [5] was 35%; in test [21], 40%; in test [26], 20%. Besides, the relative binding affinity (RBA) in test [9] turned out to be 6.4. In addition, the Change of weight in [14] is -4%; in test [23] it was -3.1%.
In the case of `CC(C)(c1cc(O)ccc1Cl)C(C)(C)c1cc(O)ccc1Cl`, the Effect in [3] is 33; in test [8], 11.1; in [10], 13.7; in test [16], 35.7; in [17] it was 14.7; in [18], 22.6. For the same molecule, the Effect in test [31] was 44.2 and 34.9; in test [32], 37.8. The molecule also gave an inhibition in test [28] of 7%. In [9], this molecule had a relative binding affinity (RBA) of 3.5. For the same molecule, the results for the Inhibition (alpha = 0.01) in test [29] and in [30] were 36% and 27%, respectively.
For `Cc1cc(O)ccc1C(C)(C)C(C)(C)c1ccc(O)cc1C`, the Effect was determined as 28 in [3]; 11.1 in test [8]; 51.2 in test [33]; 13.7 in test [10]; 38 in [16]; 16.6 in test [17]. Besides, the Effect is 22.2 in test [18], 50 in test [31] and 37.3 in test [32]. Further, the relative binding affinity (RBA) in test [9] was found to be 2.6. Besides, the inhibition in test [30] was found to be 22%.
Consider `C[C@]12CC[C@@H]3c4ccc(O)cc4CC[C@H]3[C@@H]1CCC2=O`, for which the uterine weight amounted to 45.3 mg/100 g in test [34] and 47.8 mg/100 g in [35].
For `Cc1ccc(O)cc1C(C)(C)C(C)(C)c1cc(O)ccc1C`, the relative binding affinity (RBA) in test [9] was found to be 0.9.
Regarding `CC(C)(c1cc(O)ccc1F)C(C)(C)c1cc(O)ccc1F`, the Change of size was determined as 16% in test [1]; 77% in test [6]; 4% in test [36]; 89% in test [22]; 7% in test [24]. In addition, the values for the Remission in test [2], in test [12] and in test [15] were 0%, 7% and 0%, respectively. Also, the Effect was 22.6 in test [3]; 9.7 in test [8]; 48.6 in test [33]; 13.7 in test [10]; 35.6 in test [16]; 15.4 in test [17]. In addition, the figures for the Effect in test [18], in test [31] and in [32] were 16.6, 37.2 and 32.5, respectively. Further, the Change of area in test [4] stood at 441%; in test [25], 396%. In [9], the relative binding affinity (RBA) came to 4. Moreover, the inhibition turned out to be 29% in test [29] and 43% in test [30]. In addition, the Change of weight in test [14] came to 2.9%; in test [23] it was 3.5%.
On to `COc1ccc(O)cc1C(C)(C)C(C)(C)c1cc(O)ccc1OC`, for which, in test [9], the relative binding affinity (RBA) is less than 0.01.
For `CC(C)(c1ccc(O)cc1)C(C)(C)c1ccc(O)cc1`, the Effect in test [37] was determined as 13.3; in [8], 9.2; in [38], 15.7; in test [16], 14.3; in test [39] it was 10.6; in test [40], 15.8. The relative binding affinity (RBA) in [9] was determined as 3.6.
In the case of `CC(C)(c1cccc(O)c1)C(C)(C)c1cccc(O)c1`, the Effect in test [37] was found to be 14.6; in test [8], 9.2; in test [38] it was 15.7; in [16], 13.4; in [39] it was 9.8; in [40] it was 15.4. In test [9], this molecule had a relative binding affinity (RBA) of 3.
In the case of `COc1cc(O)ccc1C(C)(C)C(C)(C)c1ccc(O)cc1OC`, the relative binding affinity (RBA) in [9] turned out to be 0.45.
Take `CC(C)(c1cc(O)cc(Cl)c1)C(C)(C)c1cc(O)cc(Cl)c1`: the relative binding affinity (RBA) in test [9] stood at 0.01.
In the case of `CC(C)(c1ccc(O)cc1Cl)C(C)(C)c1ccc(O)cc1Cl`, the Effect in test [3] stood at 32.7; in test [8], 13.7; in [33], 48.4; in test [10] it was 13.7; in test [16], 35.2; in [17], 35.8. For the same molecule, the Effect amounted to 51.5 in test [18], 38.9 in test [31] and 35.2 in test [32]. The same molecule returned a relative binding affinity (RBA) in [9] of 3.4. The inhibition in [29] was 17%; in test [30], 29%.
